# Measured values published in ChEMBL document CHEMBL3352487, “Synthesis, antibacterial activity, and biological evaluation of formyl hydroxyamino derivatives as novel potent peptide deformylase inhibitors against drug-resistant bacteria” (Eur J Med Chem, 2014).
# Key:
# Assay type in all cases: functional
# Staphylococcus aureus [1] = assay: Antimicrobial activity against Staphylococcus aureus isolate NEQAS 4158 after 24 hrs by broth microdilution method; conditions: isolate NEQAS 4158, 24 h
# Method in brief: (§1)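 Broth microdilution following NCCLS M7-A4; ATCC strains and clinical isolates from a provincial hospital.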
# Streptococcus pyogenes = assay: Antimicrobial activity against Streptococcus pyogenes 1307006P after 24 hrs by broth microdilution method; method in brief: as §1
# Staphylococcus aureus [2] = assay: Antimicrobial activity against Staphylococcus aureus MRSA08-12 in peritonitis mouse model assessed as mortality of host at 20 mg/kg, iv as single dose relative to control
# Method in brief: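 Outbred KM mice (20–25 g) infected i.p. with a 90–100% lethal dose (5 × 10^7 CFU/mL) in 0.5 mL brain heart infusion broth with 5% mucin. Single i.v. dose of 1.25–20 mg/kg in 20% DMSO, 0.1 mL. Ten mice per dose; daily monitoring for 14 days; ED50 from cumulative mortality by Bliss's method.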
compound,measurement,setting,value
CCCC[C@H](CN(O)C=O)C(=O)N1CC=C[C@H]1C(=O)Nc1ccc(F)c[n+]1[O-],MIC,Staphylococcus aureus [1],1 µg/mL
same,MIC,Streptococcus pyogenes,2 µg/mL
same,mortality at 20 mg/kg,Staphylococcus aureus [2],10%
